Data: ChEMBL document CHEMBL4619817, “Stereochemical Differences in Fluorocyclopropyl Amides Enable Tuning of Btk Inhibition and Off-Target Activity” (ACS Med Chem Lett, 2020)

test: Lipophilicity, logD of compound at 7.4 by the LC/MS based microscale shake flask method; assay type: physicochemical; conditions: octanol/water, pH 7.4
Outline: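 LogD measured by high-throughput microscale shake flask with LC tandem MS quantitation.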

Row | Structure (SMILES) | logD
1 | Cn1cc(-c2ccnc(-n3ncc4cc(C(C)(C)C)cc(F)c4c3=O)c2CO)cc(NC(=O)[C@H]2C[C@@H]2F)c1=O | 3
2 | Cn1cc(-c2ccnc(-n3ncc4cc(C(C)(C)C)cc(F)c4c3=O)c2CO)cc(NC(=O)[C@@H]2C[C@@H]2F)c1=O | 1.6
3 | Cn1cc(-c2ccnc(N3CCn4c(cc5c4CC(C)(C)C5)C3=O)c2CO)cc(NC(=O)C2(F)CC2)c1=O | 2.5
4 | Cn1cc(-c2cc(F)cc(-n3ncc4cc(C(C)(C)C)cc(F)c4c3=O)c2CO)cc(NC(=O)[C@H]2C[C@H]2F)c1=O | 2
5 | Cn1cc(-c2ccnc(-n3ncc4cc(C(C)(C)C)cc(F)c4c3=O)c2CO)cc(NC(=O)[C@@H]2C[C@H]2F)c1=O | 2.5
6 | Cn1cc(-c2ccnc(N3CCn4c(cc5c4CC(C)(C)C5)C3=O)c2CO)cc(NC(=O)C2CCC2)c1=O | 3.3
7 | Cn1cc(-c2ccnc(N3CCc4c(cc5n4CCCC5)C3=O)c2CO)cc(NC(=O)C2CC2)c1=O | 1.2
8 | COCC(=O)Nc1cc(-c2ccnc(N3CCn4c(cc5c4CC(C)(C)C5)C3=O)c2CO)cn(C)c1=O | 1.5
9 | CC(C)C(=O)Nc1cc(-c2ccnc(N3CCn4c(cc5c4CC(C)(C)C5)C3=O)c2CO)cn(C)c1=O | 3.2
10 | Cn1cc(-c2ccnc(N3CCn4c(cc5c4CC(C)(C)C5)C3=O)c2CO)cc(NC(=O)C2COC2)c1=O | 2.2
11 | Cn1cc(-c2ccnc(-n3ncc4cc(C(C)(C)C)cc(F)c4c3=O)c2CO)cc(NC(=O)C2CC2)c1=O | 2.5
12 | Cn1cc(-c2ccnc(N3CCn4c(cc5c4CC(C)(C)C5)C3=O)c2CO)cc(NC(=O)C2(O)CC2)c1=O | 1.8
13 | Cn1cc(-c2cc(F)cc(-n3ncc4cc(C(C)(C)C)cc(F)c4c3=O)c2CO)cc(NC(=O)[C@@H]2C[C@@H]2F)c1=O | 2.8
14 | Cn1cc(-c2ccnc(N3CCn4c(cc5c4CC(C)(C)C5)C3=O)c2CO)cc(NC(=O)c2cccnc2)c1=O | 2

test: Metabolic stability in human liver microsomes assessed as intrinsic clearance at 1 uM measured upto 60 mins by LC-MS/MS analysis; assay type: ADME, Microsome; conditions: read-out: CLH

Row | Structure (SMILES) | CLint scaled at 1 µM [mL/min/kg]
15 | Cn1cc(-c2ccnc(-n3ncc4cc(C(C)(C)C)cc(F)c4c3=O)c2CO)cc(NC(=O)[C@H]2C[C@@H]2F)c1=O | 8.5
16 | Cn1cc(-c2ccnc(-n3ncc4cc(C(C)(C)C)cc(F)c4c3=O)c2CO)cc(NC(=O)[C@@H]2C[C@@H]2F)c1=O | 8
17 | Cn1cc(-c2ccnc(-n3ncc4cc(C(C)(C)C)cc(F)c4c3=O)c2CO)cc(NC(=O)[C@@H]2C[C@H]2F)c1=O | 4.6
18 | Cn1cc(-c2ccnc(N3CCc4c(cc5n4CCCC5)C3=O)c2CO)cc(NC(=O)C2CC2)c1=O | 9.8
19 | Cn1cc(-c2ccnc(-n3ncc4cc(C(C)(C)C)cc(F)c4c3=O)c2CO)cc(NC(=O)C2CC2)c1=O | 3.2

test: Metabolic stability in rat liver microsomes assessed as intrinsic clearance at 1 uM measured upto 60 mins by LC-MS/MS analysis; assay type: ADME, Microsome; conditions: read-out: CLH

Row | Structure (SMILES) | CLint scaled at 1 µM [mL/min/kg]
20 | Cn1cc(-c2ccnc(-n3ncc4cc(C(C)(C)C)cc(F)c4c3=O)c2CO)cc(NC(=O)[C@H]2C[C@@H]2F)c1=O | 14
21 | Cn1cc(-c2ccnc(-n3ncc4cc(C(C)(C)C)cc(F)c4c3=O)c2CO)cc(NC(=O)[C@@H]2C[C@@H]2F)c1=O | 11
22 | Cn1cc(-c2ccnc(-n3ncc4cc(C(C)(C)C)cc(F)c4c3=O)c2CO)cc(NC(=O)[C@@H]2C[C@H]2F)c1=O | 15
23 | Cn1cc(-c2ccnc(N3CCc4c(cc5n4CCCC5)C3=O)c2CO)cc(NC(=O)C2CC2)c1=O | 20
24 | Cn1cc(-c2ccnc(-n3ncc4cc(C(C)(C)C)cc(F)c4c3=O)c2CO)cc(NC(=O)C2CC2)c1=O | 13

test: Apparent permeability from apical to basolateral side in MDCK cells at 10 uM incubated for 3 hrs by LC-MS/MS analysis; assay type: ADME, cell-based, Canis lupus familiaris; conditions: dog

Row | Structure (SMILES) | Papp A→B at 3 h, 10 µM [×10⁻⁶ cm/s]
25 | Cn1cc(-c2ccnc(-n3ncc4cc(C(C)(C)C)cc(F)c4c3=O)c2CO)cc(NC(=O)[C@H]2C[C@@H]2F)c1=O | 10.8
26 | Cn1cc(-c2ccnc(-n3ncc4cc(C(C)(C)C)cc(F)c4c3=O)c2CO)cc(NC(=O)[C@@H]2C[C@@H]2F)c1=O | 12.1 to 12.5
27 | Cn1cc(-c2ccnc(-n3ncc4cc(C(C)(C)C)cc(F)c4c3=O)c2CO)cc(NC(=O)[C@@H]2C[C@H]2F)c1=O | 14
28 | Cn1cc(-c2ccnc(-n3ncc4cc(C(C)(C)C)cc(F)c4c3=O)c2CO)cc(NC(=O)C2CC2)c1=O | 13.5

test: Clearance in Sprague-Dawley rat at 0.2 mg/kg, iv measured upto 8 hrs by LC-MS/MS analysis; assay type: ADME, organism-based; conditions: in vivo

Row | Structure (SMILES) | clearance [mL/min/kg]
29 | Cn1cc(-c2ccnc(-n3ncc4cc(C(C)(C)C)cc(F)c4c3=O)c2CO)cc(NC(=O)[C@@H]2C[C@@H]2F)c1=O | 15

test: Oral bioavailability in Sprague-Dawley rat at 1 mg/kg measured upto 8 hrs by LC-MS/MS analysis; assay type: ADME, organism-based; conditions: in vivo

Row | Structure (SMILES) | bioavailability [%]
30 | Cn1cc(-c2ccnc(-n3ncc4cc(C(C)(C)C)cc(F)c4c3=O)c2CO)cc(NC(=O)[C@@H]2C[C@@H]2F)c1=O | 40

test: Unbound clearance in Sprague-Dawley rat at 1 mg/kg, po measured upto 8 hrs by LC-MS/MS analysis; assay type: ADME, organism-based; conditions: in vivo

Row | Structure (SMILES) | CL free [mL/min/kg]
31 | Cn1cc(-c2ccnc(-n3ncc4cc(C(C)(C)C)cc(F)c4c3=O)c2CO)cc(NC(=O)[C@@H]2C[C@@H]2F)c1=O | 326

test: Clearance in Beagle dog at 1 mg/kg, iv measured upto 24 hrs by LC-MS/MS analysis; assay type: ADME, organism-based, Canis lupus familiaris; conditions: in vivo

Row | Structure (SMILES) | clearance [mL/min/kg]
32 | Cn1cc(-c2ccnc(-n3ncc4cc(C(C)(C)C)cc(F)c4c3=O)c2CO)cc(NC(=O)[C@@H]2C[C@@H]2F)c1=O | 2

test: Oral bioavailability in Beagle dog at 2 mg/kg measured upto 24 hrs by LC-MS/MS analysis; assay type: ADME, organism-based, Canis lupus familiaris; conditions: in vivo

Row | Structure (SMILES) | bioavailability [%]
33 | Cn1cc(-c2ccnc(-n3ncc4cc(C(C)(C)C)cc(F)c4c3=O)c2CO)cc(NC(=O)[C@@H]2C[C@@H]2F)c1=O | 123

test: Metabolic stability in dog Hepatocyte assessed as intrinsic clearance at 1 uM measured upto 60 mins by LC-MS/MS analysis; assay type: ADME, cell-based, Canis lupus familiaris; conditions: hepatocytes, read-out: CLH

Row | Structure (SMILES) | CLint scaled at 1 µM [mL/min/kg]
34 | Cn1cc(-c2ccnc(-n3ncc4cc(C(C)(C)C)cc(F)c4c3=O)c2CO)cc(NC(=O)[C@@H]2C[C@@H]2F)c1=O | < 21

test: Metabolic stability in rat Hepatocyte assessed as intrinsic clearance at 1 uM measured upto 60 mins by LC-MS/MS analysis; assay type: ADME, cell-based; conditions: hepatocytes, read-out: CLH

Row | Structure (SMILES) | CLint scaled at 1 µM [mL/min/kg]
35 | Cn1cc(-c2ccnc(-n3ncc4cc(C(C)(C)C)cc(F)c4c3=O)c2CO)cc(NC(=O)[C@@H]2C[C@@H]2F)c1=O | 11

test: Metabolic stability in human Hepatocyte assessed as intrinsic clearance at 1 uM measured upto 60 mins by LC-MS/MS analysis; assay type: ADME, cell-based; conditions: hepatocytes, read-out: CLH

Row | Structure (SMILES) | CLint scaled at 1 µM [mL/min/kg]
36 | Cn1cc(-c2ccnc(-n3ncc4cc(C(C)(C)C)cc(F)c4c3=O)c2CO)cc(NC(=O)[C@@H]2C[C@@H]2F)c1=O | 6.2

test: Metabolic stability in dog liver microsomes assessed as intrinsic clearance at 1 uM measured upto 60 mins by LC-MS/MS analysis; assay type: ADME, Canis lupus familiaris, Microsome; conditions: read-out: CLH

Row | Structure (SMILES) | CLint scaled at 1 µM [mL/min/kg]
37 | Cn1cc(-c2ccnc(-n3ncc4cc(C(C)(C)C)cc(F)c4c3=O)c2CO)cc(NC(=O)[C@@H]2C[C@@H]2F)c1=O | 20

test: Metabolic stability in human Hepatocyte assessed as compound hydrolysis at 5 uM incubated for 3 hrs by LC-MS/MS analysis; assay type: ADME, cell-based; conditions: hepatocytes, read-out: Drug degradation
Outline: (§1)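 Compound incubated at 5 μM in cryopreserved hepatocytes (∼1.0 × 10^6 cells/mL) for 3 h; percent amide hydrolysis determined.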

Row | Structure (SMILES) | metabolised at 3 h, 5 µM [%]
38 | Cn1cc(-c2ccnc(-n3ncc4cc(C(C)(C)C)cc(F)c4c3=O)c2CO)cc(NC(=O)[C@@H]2C[C@@H]2F)c1=O | ≤ 1

test: Metabolic stability in rat Hepatocyte assessed as compound hydrolysis at 5 uM incubated for 3 hrs by LC-MS/MS analysis; assay type: ADME, cell-based; conditions: hepatocytes, read-out: Drug degradation; outline: as §1

Row | Structure (SMILES) | metabolised at 3 h, 5 µM [%]
39 | Cn1cc(-c2ccnc(-n3ncc4cc(C(C)(C)C)cc(F)c4c3=O)c2CO)cc(NC(=O)[C@@H]2C[C@@H]2F)c1=O | ≤ 1

test: Metabolic stability in dog Hepatocyte assessed as compound hydrolysis at 5 uM incubated for 3 hrs by LC-MS/MS analysis; assay type: ADME, cell-based, Canis lupus familiaris; conditions: hepatocytes, read-out: Drug degradation; outline: as §1

Row | Structure (SMILES) | metabolised at 3 h, 5 µM [%]
40 | Cn1cc(-c2ccnc(-n3ncc4cc(C(C)(C)C)cc(F)c4c3=O)c2CO)cc(NC(=O)[C@@H]2C[C@@H]2F)c1=O | ≤ 1
